How the values were obtained:
[1] = Antiproliferative activity against HTLV1-carrying human S1T cells isolated from peripheral blood mononuclear cells of adult T leukemic patient after 4 days by MTT assay; type: functional; conditions: 96 h
Method in brief: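 Cells grown 4 days without or with a range of compound concentrations; viable cell number read by MTT; IC₅₀ calculated from the resulting data.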

[2] = tested on: MOLT-4; test: Antiproliferative activity against HTLV1-deficient human MOLT4 cells after 4 days by MTT assay; type: functional, cell-based; conditions: MOLT-4, 96 h
Method in brief: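 Cells were cultured without or with a range of test-compound concentrations for 4 days. Viable cell number was then measured by MTT, and IC50 values were calculated from it. The same protocol was run in parallel on S1T cells, an ATL patient-derived line.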

[3] = tested on: MOLT-4; test: Selectivity index, ratio of IC50 for HTLV1-deficient human MOLT4 cells to IC50 for HTLV1-carrying S1T cells isolated from peripheral blood mononuclear cells of adult T leukemic patient; type: functional
Method in brief: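 SI taken as IC₅₀ in MOLT-4 over IC₅₀ in S1T cells. Both IC₅₀ values come from 4-day MTT viable-cell counts over a range of concentrations.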

[4] = Cell cycle arrest in HTLV1-carrying human S1T cells isolated from peripheral blood mononuclear cells of adult T leukemic patient assessed as accumulation at G0/G1 phase at 20 uM after 24 hrs using propidium iodide/RNA staining buffer by FACS analysis; type: functional
Method in brief: (§1)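 Cells seeded at 1 × 10⁶/ml with or without 20 µM compound for 24 h. Then PBS wash, fixing in 1% paraformaldehyde, permeabilising in 70% ethanol and 15 min propidium iodide/RNA staining. Phase populations given as % of cells.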

[5] = Cell cycle arrest in HTLV1-carrying human S1T cells isolated from peripheral blood mononuclear cells of adult T leukemic patient assessed as accumulation at G2/M phase at 20 uM after 24 hrs using propidium iodide/RNA staining buffer by FACS analysis; type: functional; method in brief: as §1
[6] = Cell cycle arrest in HTLV1-carrying human S1T cells isolated from peripheral blood mononuclear cells of adult T leukemic patient assessed as accumulation at S phase at 20 uM after 24 hrs using propidium iodide/RNA staining buffer by FACS analysis; type: functional; method in brief: as §1
[7] = tested on: MOLT-4; test: Cell cycle arrest in HTLV1-deficient human MOLT4 cells assessed as accumulation at G0/G1 phase at 20 uM after 24 hrs using propidium iodide/RNA staining buffer by FACS analysis; type: functional; method in brief: as §1
[8] = tested on: MOLT-4; test: Cell cycle arrest in HTLV1-deficient human MOLT4 cells assessed as accumulation at G2/M phase at 20 uM after 24 hrs using propidium iodide/RNA staining buffer by FACS analysis; type: functional; method in brief: as §1
[9] = tested on: MOLT-4; test: Cell cycle arrest in HTLV1-deficient human MOLT4 cells assessed as accumulation at S phase at 20 uM after 24 hrs using propidium iodide/RNA staining buffer by FACS analysis; type: functional; method in brief: as §1
[10] = Induction of apoptosis in HTLV1-carrying human S1T cells isolated from peripheral blood mononuclear cells of adult T leukemic patient at 20 uM after 24 hrs using fluorescein isothiocyanate-conjugated annexin V staining by FACS analysis; type: functional
Method in brief: (§2)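 Cells seeded at 1 × 10⁶/ml and held with or without 20 µM compound for 24 or 48 h. Apoptotic cells given as %; relative values are the ratio of treated to untreated apoptosis %.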

[11] = Induction of apoptosis in HTLV1-carrying human S1T cells isolated from peripheral blood mononuclear cells of adult T leukemic patient at 20 uM after 48 hrs using fluorescein isothiocyanate-conjugated annexin V staining by FACS analysis; type: functional; method in brief: as §2
[12] = tested on: MOLT-4; test: Induction of apoptosis in HTLV1-deficient human MOLT4 cells at 20 uM after 24 hrs using fluorescein isothiocyanate-conjugated annexin V staining by FACS analysis; type: functional; method in brief: as §2
[13] = tested on: MOLT-4; test: Induction of apoptosis in HTLV1-deficient human MOLT4 cells at 20 uM after 48 hrs using fluorescein isothiocyanate-conjugated annexin V staining by FACS analysis; type: functional; method in brief: as §2
[14] = Induction of apoptosis in HTLV1-carrying human S1T cells isolated from peripheral blood mononuclear cells of adult T leukemic patient at 20 uM after 24 hrs using fluorescein isothiocyanate-conjugated annexin V staining by FACS analysis relative to control; type: functional; method in brief: as §2
[15] = Induction of apoptosis in HTLV1-carrying human S1T cells isolated from peripheral blood mononuclear cells of adult T leukemic patient at 20 uM after 48 hrs using fluorescein isothiocyanate-conjugated annexin V staining by FACS analysis relative to control; type: functional; method in brief: as §2
[16] = tested on: HL-60; test: Antiproliferative activity against human HL60 cells; type: functional, cell-based
[17] = tested on: Jurkat; test: Antiproliferative activity against human Jurkat cells; type: functional, cell-based
[18] = tested on: U-937; test: Antiproliferative activity against human U937 cells; type: functional, cell-based
[19] = tested on: MOLT-4; test: Antiproliferative activity against human MOLT4 cells; type: functional, cell-based

Row | SMILES | IC50 [1] | IC50 [2] | Ratio IC50 [3] | other results
1 | CC1(C)CCC(C)(C)c2cc(C(=O)O)c(O)cc21 | 29.7 µM | 44.4 µM | 1.5 | 
2 | CC1(C)CCC(C)(C)c2cc(C=O)ccc21 | 33 µM | 24.8 µM | 0.75 | 
3 | CON(C)C(=O)c1ccc2c(c1)C(C)(C)CCC2(C)C | 12.6 µM | 9.9 µM | 0.8 | 
4 | CC1(C)CCC(C)(C)c2cc(C(N)=O)ccc21 | 37 µM | 39.4 µM | 1.1 | 
5 | CC(=O)c1cc(C)cc(C)c1 | > 100 µM | > 100 µM |  | 
6 | CC1(C)CCC(C)(C)c2cc(C(=O)O)ccc21 | > 100 µM | 61.1 µM |  | 
7 | COc1cc2c(cc1C(C)=O)C(C)(C)CCC2(C)C | 7 µM | 11.9 µM | 1.7 | 
8 | CC(=S)c1cc2c(cc1O)C(C)(C)CCC2(C)C | 6.9 µM | 36.4 µM | 5.3 | 
9 | CC(O)c1ccc2c(c1)C(C)(C)CCC2(C)C (racemic) | 39.3 µM | 34.4 µM | 0.87 | 
10 | CC(C)C(=O)c1cc2c(cc1O)C(C)(C)CCC2(C)C | 6 µM | 31.9 µM | 5.3 | 
11 | CC1(C)CCC(C)(C)c2cc(C(=O)c3ccccc3)c(O)cc21 | 15.2 µM | 28.3 µM | 1.9 | 
12 | CC(C)C(=O)c1ccc2c(c1)C(C)(C)CCC2(C)C | 3.8 µM | 34.6 µM | 9.1 | 
13 | CC1(C)CCC(C)(C)c2cc(C(=O)c3ccccc3)ccc21 | 7 µM | 11.8 µM | 1.7 | 
14 | CC1(C)CCC(C)(C)c2ccccc21 | > 100 µM | > 100 µM |  | 
15 | CCC(=O)c1cc2c(cc1O)C(C)(C)CCC2(C)C | 4.7 µM | 32.3 µM | 6.9 | 
16 | CC(=O)c1ccc(C)c(C)c1 | > 100 µM | > 100 µM |  | 
17 | CC(=O)c1ccc2c(c1)C(C)(C)CCC2(C)C | 6.9 µM | 66 µM | 9.6 | 
18 | CC(=O)c1cc2c(cc1O)C(C)(C)CCC2(C)C | 6.7 µM | 82.9 µM | 12.4 | Activity [4]: 37%; Activity [5]: 23%; Activity [6]: 40%; Activity [7]: 42.14%; Activity [8]: 11.1%; Activity [9]: 46.76%; Activity [10]: 10.1%; Activity [11]: 10.1%; Activity [12]: 7%; Activity [13]: 4%; Activity [14]: 1.3%; Activity [15]: 2.1%
19 | CC(C)(C)C(=O)c1cc2c(cc1O)C(C)(C)CCC2(C)C | 41.5 µM | 43.2 µM | 1 | 
20 | CC(=O)c1ccc(C)cc1C | > 100 µM | > 100 µM |  | 
21 | CC1(C)CCC(C)(C)c2cc(NC(=O)c3ccc(C(=O)O)cc3)ccc21 [TAMIBAROTENE] |  |  |  | IC50 [16]: 6 µM; IC50 [17]: 17.3 µM; IC50 [18]: 20.2 µM; IC50 [19]: 19.5 µM
22 | CCC(=O)c1ccc2c(c1)C(C)(C)CCC2(C)C | 4.7 µM | 21.5 µM | 4.6 | 

— ChEMBL document CHEMBL1152930, “Discovery of tetrahydrotetramethylnaphthalene analogs as adult T-cell leukemia cell-selective proliferation inhibitors in a small chemical library constructed based on multi-template hypothesis” (Bioorg Med Chem, 2009)
